Test results: ChEMBL document CHEMBL3758106, “Antitumor Activity of Americanin A Isolated from the Seeds of Phytolacca americana by Regulating the ATM/ATR Signaling Pathway and the Skp2-p27 Axis in Human Colon Cancer Cells” (J Nat Prod, 2015)
Activity calls are given as the source filed them. The calls are words filed in the database; no cut-off is given here.

Tests used:
HCT-116 [1] = assay: Induction of cell cycle arrest in human HCT116 cells assessed as accumulation at sub-G1 phase at 15 uM after 48 hrs by propidium iodide staining-based flow cytometric analysis in presence of RNase A (reference value: 6.5%); format: functional
HCT-116 [2] = assay: Induction of cell cycle arrest in human HCT116 cells assessed as accumulation at G2/M phase at 30 uM after 48 hrs by propidium iodide staining-based flow cytometric analysis in presence of RNase A (reference value: 19.7%); format: functional
HCT-116 [3] = assay: Induction of apoptosis in human HCT116 cells assessed as early apoptotic cells at 15 uM after 48 hrs by annexin V-FITC/propidium iodide staining-based flow cytometric analysis (reference value: 1.6%); format: functional
HCT-116 [4] = assay: Induction of apoptosis in human HCT116 cells assessed as viable cells at 30 uM after 48 hrs by annexin V-FITC/propidium iodide staining-based flow cytometric analysis (reference value: 91.2%); format: functional; details: HCT-116, 48 h, read-out: Activity
HCT-116 [5] = assay: Induction of apoptosis in human HCT116 cells assessed as early apoptotic cells at 30 uM after 48 hrs by annexin V-FITC/propidium iodide staining-based flow cytometric analysis (reference value: 1.6%); format: functional
HCT-116 [6] = assay: Induction of apoptosis in human HCT116 cells assessed as decrease in Bcl-xL expression at 7.5 to 30 uM after 48 hrs by Western blot analysis; format: functional, cell-based
Outline: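 HCT116 cells exposed 48 h; Western blot of RIPA lysates (BCA quantification, SDS-PAGE, PVDF, overnight primary antibodies at 4 °C, HRP secondary, ECL).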

HCT-116 [7] = assay: Induction of apoptosis in human HCT116 cells assessed as increase in Bim expression after 48 hrs by Western blot analysis; format: functional, cell-based
Outline: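 Cells treated for 48 h and lysed in RIPA buffer (pH 8.0). Total protein was measured by BCA, and equal protein was resolved on 8−13% SDS-PAGE and moved to PVDF. Membranes were blocked in 5% BSA/TBST and given primary antibody overnight at 4 °C, then an HRP secondary for 2 h at RT. Detection by enhanced chemiluminescence.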

HCT-116 [8] = assay: Induction of reactive oxygen species in human HCT116 cells at 7.5 uM after 48 hrs by DCFH-DA staining-based flow cytometric analysis (reference value: 5.1%); format: functional
HCT-116 [9] = assay: Induction of apoptosis in human HCT116 cells assessed as cleaved caspase 3 level at 30 uM up to 24 hrs by Western blot analysis; format: functional, cell-based
HCT-116 [10] = assay: Induction of apoptosis in human HCT116 cells assessed as cleaved caspase 8 level at 30 uM up to 24 hrs by Western blot analysis in presence of NAC; format: functional, cell-based
HCT-116 [11] = assay: Induction of cell cycle arrest in human HCT116 cells assessed as accumulation at S phase at 30 uM after 24 hrs by propidium iodide staining-based flow cytometric analysis in presence of RNase A (reference value: 13.4%); format: functional
[12] = Antiproliferative activity against human HCT116 cells assessed as cell viability after 48 hrs by SRB assay; format: functional, cell-based; details: HCT-116, 48 h
Outline: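 HCT116 cells in 96-well plates exposed 24, 48 or 72 h; TCA fixation, 0.4% SRB staining, dye solubilised in 10 mM Tris pH 10.0, absorbance at 515 nm; viability relative to solvent-treated control.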

HCT-116 [13] = assay: Reduction in histone H3 Lys9 acetylation in human HCT116 cells at 7.5 to 30 uM after 24 hrs by Western blot analysis; format: functional, cell-based
[14] = Upregulation of ATR expression in human HCT116 cells up to 24 hrs at 1 hr by Western blot analysis; format: functional, cell-based; details: HCT-116
[15] = Upregulation of p53 expression in human HCT116 cells at 7.5 to 30 uM after 24 hrs by Western blot analysis; format: functional, cell-based; details: HCT-116
[16] = Upregulation of MDM2 expression in p53-null human HCT116 cells at 7.5 to 30 uM after 24 hrs by Western blot analysis; format: functional, cell-based; details: HCT-116
HCT-116 [17] = assay: Increase in p21 expression in human HCT116 cells after 24 hrs by western blot analysis; format: functional, cell-based
Outline: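 HCT116 cells exposed 24 h in complete medium; lysed in RIPA buffer (pH 8.0), protein by BCA, equal loads run on 8–13% SDS-PAGE, PVDF transfer, blocked in 5% BSA/TBST, primary antibodies overnight at 4 °C, HRP secondaries 2 h RT, ECL detection; β-actin as loading control.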

[18] = target: Cyclin-dependent kinase inhibitor 1B/S-phase kinase-associated protein 2 (Homo sapiens) (UniProt Q13309+P46527); assay: Inhibition of Skp2/p27 protein interaction in human HCT116 cells after 24 hrs by immunoprecipitation assay; format: cell-based; details: HCT-116
Outline: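 Protein measured by Bradford. Equal protein incubated with Protein G sepharose and the capture antibody (anti-p53, anti-Cul-1 or anti-Skp2) overnight at 4 °C. Bead eluates boiled in Laemmli/2-mercaptoethanol and analysed by Western blot.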

K562 = assay: Antiproliferative activity against human K562 cells after 24 to 72 hrs by SRB assay; format: functional, cell-based
Outline: (§1)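 Cells grown in 96-well plates (RPMI 1640; MRC-5 in MEM, 10% FBS, antibiotics) with compound […]; fixed in 10% TCA 30 min at 4 °C, stained 0.4% SRB in 1% acetic acid 1 h, dye dissolved in 10 mM Tris pH 10.0, A515 read; viability as % of solvent control, IC50 by nonlinear regression; mean of three independent experiments.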

Mus musculus = assay: Downregulation of Ki-67 in human HCT116 cells xenografted in nude mouse at 5 to 10 mg/kg, ip administered 3 times per week measured on day 41 by […]; format: functional, organism-based; details: HCT-116
Outline: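 Formalin-fixed, paraffin-embedded xenograft sections (mice dosed ip three times weekly) probed with antibodies, detected by LSAB/HRP, counterstained with H&E, imaged by inverted phase-contrast microscopy.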

HCT-116 [19] = assay: Induction of cell cycle arrest in human HCT116 cells assessed as accumulation at sub-G1 phase after 24 hrs by propidium iodide staining-based flow cytometric analysis in presence of RNase; format: functional
[20] = Antiproliferative activity against human HCT15 cells after 24 to 72 hrs by SRB assay; format: functional, cell-based; details: HCT-15; outline: as §1
HCT-116 [21] = assay: Antiproliferative activity against human HCT116 cells after 5 to 40 uM by SRB assay; format: functional, cell-based; details: TDE = time-dependent effect
HCT-116 [22] = assay: Induction of morphological change in human HCT116 cells assessed as appearance of rounded cells at 30 uM after 24 to 48 hrs by phase contrast microscopic analysis; format: functional, cell-based
Outline: (§2)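 HCT116 cells incubated with compound for 24 h, then viewed and photographed under phase-contrast microscopy; also examined at 48 h.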

HCT-116 [23] = assay: Induction of morphological change in human HCT116 cells assessed as loss of contact with surface of culture dish at 30 uM after 24 to 48 hrs by phase contrast microscopic analysis; format: functional, cell-based; outline: as §2
HCT-116 [24] = assay: Induction of cell cycle arrest in human HCT116 cells assessed as accumulation at G0/G1 phase at 7.5 uM after 24 hrs by propidium iodide staining-based flow cytometric analysis in presence of RNase A (reference value: 64.6%); format: functional

Cyclin-dependent kinase inhibitor 1B/S-phase kinase-associated protein 2 (Homo sapiens), sequence (P46527 whole entry, looked up): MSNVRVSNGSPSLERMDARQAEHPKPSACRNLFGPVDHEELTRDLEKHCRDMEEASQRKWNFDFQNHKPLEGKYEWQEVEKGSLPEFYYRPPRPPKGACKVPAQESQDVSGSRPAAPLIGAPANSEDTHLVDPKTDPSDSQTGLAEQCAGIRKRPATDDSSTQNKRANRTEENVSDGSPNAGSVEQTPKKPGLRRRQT
Cyclin-dependent kinase inhibitor 1B/S-phase kinase-associated protein 2 (Homo sapiens), sequence (Q13309 whole entry, looked up): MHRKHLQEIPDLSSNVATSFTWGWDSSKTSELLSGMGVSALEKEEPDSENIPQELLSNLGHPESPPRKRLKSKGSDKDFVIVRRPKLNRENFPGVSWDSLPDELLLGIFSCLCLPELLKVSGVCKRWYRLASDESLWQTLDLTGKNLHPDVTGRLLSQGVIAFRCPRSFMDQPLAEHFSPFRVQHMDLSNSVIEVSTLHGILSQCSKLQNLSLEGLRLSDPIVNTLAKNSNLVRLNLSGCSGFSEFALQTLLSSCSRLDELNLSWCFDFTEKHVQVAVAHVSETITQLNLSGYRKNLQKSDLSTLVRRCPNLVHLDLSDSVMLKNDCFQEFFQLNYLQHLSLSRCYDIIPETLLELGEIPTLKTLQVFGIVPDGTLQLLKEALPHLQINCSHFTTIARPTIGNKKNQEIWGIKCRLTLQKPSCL

Structure (SMILES): O=C/C=C/c1ccc2c(c1)O[C@@H](CO)[C@H](c1ccc(O)c(O)c1)O2 [AMERICANIN A]
- Activity (HCT-116 [1]): 37.9%
- Activity (HCT-116 [2]): 19%
- Activity (HCT-116 [3]): 12.2%
- viability at 30 µM (HCT-116 [4]): 30.6%
- Activity (HCT-116 [5]): 32.8%
- Activity (HCT-116 [6]): Active
- Activity (HCT-116 [7]): Dose-dependent effect
- Activity (HCT-116 [8]): 5.2%
- Activity (HCT-116 [9]): Active
- Activity (HCT-116 [10]): inactive
- Activity (HCT-116 [11]): 18.4%
- IC50 [12]: 9.6 µM
- Activity (HCT-116 [13]): Active
- Activity [14]: Dose-dependent effect
- Activity [15]: Active
- Activity [16]: Active
- Activity (HCT-116 [17]): Dose-dependent effect
- inhibition [18]: inactive
- IC50 (K562): 12.9 µM
- Activity (Mus musculus): Active
- Activity (HCT-116 [19]): Dose-dependent effect
- IC50 [20]: 12.5 µM
- Activity (HCT-116 [21]): tde
- Activity (HCT-116 [22]): Active
- Activity (HCT-116 [23]): Active
- Activity (HCT-116 [24]): 55.4%
